Laboratory results from publication PMC3115796 (The Journal of Cell Biology, 2011).

Columns and labels:
[1] = system: MT plus ends in HeLa cells; assay: MT plus end tracking, live-cell imaging; assay type: cell-based; details: live or fixed cells
Summary of the method: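 HeLa cells were grown in 45% DME, 45% Ham's F10 and 10% fetal calf serum. Live imaging used TIRF/widefield at 37°C in a stage-top incubator in culture medium (100× 1.49 NA objective, EMCCD, 0.065 µm/pixel). For fixed cells, −20°C methanol was applied for 15 min, with a 15-min 4% PFA postfix for SLAIN1/2 and EB1 staining, followed by immunofluorescence on a widefield microscope.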

[2] = system: SLAIN2 C terminus / full-length CLIP-170; assay: GST-SLAIN2 pull-down of CLIPs and full-length CLIP-170; assay type: binding

Row | Molecule | MT plus end tracking / localization (in words) [1] | association with SLAIN2 C terminus [2]
1 | GFP-SLAIN1: GFP-tagged SLAIN1 (protein, left off: GFP, end not stated, kept) MMAEQVKCASPVAASGAGPGPVVNAELEVKKLQELVRKLEKQNEQLRSRAASAAAAPHLLLLQPPPPSAPPPAGACSPLATHRAPASTTSPGPGALGPAFPGTYCLPSPAPSLLCSLQPADAPFVYSKPAAGFFGGGGSPEPGTAGTPPGEAATPPLPPPTLLDEVEPLDLESLAAWSEEDDYTWLYVGSSKTFTSPEKSPSPLQWCRHVLDNPTPEMEAARRSLRFRLEQGYTSRGSPLSPQSSIDSELSTSELEDDSISMGYKLQDLTDVQIMARLQEESLRQDYASTSASVSRNSSSVSLSSGKKGTCSDQEYDRYSLEDEEEFDHLPPPQPRLPRCSPFQRGIPHSQTFSSIRDCRRSPSTQYFPSNNFQQPQYYPPQAQTADQQPNRTNGDKLRRSMPNLARMPSTAAASSNLSSPVTVRSSQSFDSSLHGAGSGVSRVPSCIPSPGQIQHRVHSVGHFPVPIRQPLKATAYVSPTVQGSSSSGSSGSSGGSGSGMPLSNGTQLYSTTGIPTPNKAAASGILGRSALPRPSLAINGSNLPRSKIAQPVRSFLQPPKPLSSLSTLRDGNWRDGCY | colocalized with EB-positive MT ends | 
2 | GFP–CLIP-170-N: amino acids 4–309 of the rat CLIP-170 (protein, left off: GFP, end not stated, kept) LKPSGLKAPTKILKPGSTALKTPAAAAAPLEKTVPSEKASGPPSSETQEEFVDDFRVGERVWVNGNKPGFIQFLGETQFAPGQWAGIVLDEPIGKNDGSVAGVRYFQCEPLKGIFTRPSKLTRKVQAEDEANGLQTAHARAASPLSTAAATMVSSSPATPSNIPQKPSQPVAKETSATPQISNLTKTASESISNLSEAGSVKKGERELKIGDRVLVGGTKAGVVRFLGETDFAKGEWCGVELDEPLGKNDGAVAGTRYFQCQPKYGLFAPVHKVTKIGFPSTTPAKAKAAAVRRVMATTPASLKRS |  | associated with the SLAIN2 C terminus
